# Compounds with a hit are over-represented: about 2.6% of the library has one in this group of screens.
# Rce1 inh – yeast Rce1p protease inhibitors, primary screen, biochemical, fluorescence, cell-free homogeneous | CAAX prenyl protease 2 (Saccharomyces cerevisiae (strain ATCC 204508 / S288c)), Q03530 | yeast membranes, quenched prenylated peptide cleavage fluorescence | calls only | hit rate 0.27% among 290,000 | AID 2563, 2010;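 active means fall in fluorescence gain of 50% or more versus controls, with final raw signal at or below 3038400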;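 further: plate controls were neutral control wells for no effect and wells lacking membranes for full effect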
# VLA-4 inh – inhibition in human VLA-4 binding assay, primary screen, VLA-4 allosteric modulator project, MLPCN library, flow cytometry, VLA-4 expressing cells | ligand binding flow cytometry | inhibition, % (about 7 µM as worked out from the volumes in the protocol) | hit rate 0.2% among 330,000 | Integrin alpha-4 (Homo sapiens), P13612; in the data active means inhibition above about 50%
# Target sequence (P13612 whole entry, looked up): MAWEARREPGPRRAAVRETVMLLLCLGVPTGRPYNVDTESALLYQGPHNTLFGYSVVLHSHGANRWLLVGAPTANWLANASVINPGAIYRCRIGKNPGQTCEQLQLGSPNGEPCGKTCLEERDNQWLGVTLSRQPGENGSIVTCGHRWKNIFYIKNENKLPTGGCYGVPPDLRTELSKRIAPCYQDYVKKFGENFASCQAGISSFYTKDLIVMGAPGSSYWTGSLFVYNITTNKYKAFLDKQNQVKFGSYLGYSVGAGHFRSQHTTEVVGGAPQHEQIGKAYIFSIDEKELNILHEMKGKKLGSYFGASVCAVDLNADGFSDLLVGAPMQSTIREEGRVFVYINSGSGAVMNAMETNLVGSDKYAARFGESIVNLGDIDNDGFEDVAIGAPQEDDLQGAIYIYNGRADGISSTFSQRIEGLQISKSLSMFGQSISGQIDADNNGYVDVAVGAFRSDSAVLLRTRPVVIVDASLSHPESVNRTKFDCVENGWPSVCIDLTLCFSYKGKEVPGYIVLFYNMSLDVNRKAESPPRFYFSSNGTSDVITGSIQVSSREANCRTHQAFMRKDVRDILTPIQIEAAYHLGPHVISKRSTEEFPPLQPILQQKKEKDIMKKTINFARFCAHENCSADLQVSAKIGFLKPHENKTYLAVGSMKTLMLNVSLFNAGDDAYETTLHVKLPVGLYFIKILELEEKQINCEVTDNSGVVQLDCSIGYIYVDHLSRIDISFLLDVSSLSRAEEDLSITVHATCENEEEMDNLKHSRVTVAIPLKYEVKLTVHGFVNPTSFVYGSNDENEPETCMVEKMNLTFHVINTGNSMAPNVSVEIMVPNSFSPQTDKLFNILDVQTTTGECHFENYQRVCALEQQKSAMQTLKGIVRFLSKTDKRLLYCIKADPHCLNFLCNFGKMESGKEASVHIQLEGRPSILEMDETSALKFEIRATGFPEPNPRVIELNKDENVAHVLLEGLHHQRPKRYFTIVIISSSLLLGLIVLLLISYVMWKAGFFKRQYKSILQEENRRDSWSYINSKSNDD
# Platelet DG rel – inhibitors of platelet dense granule secretion, primary screen, cell-based, MLPCN, human platelets | hit rate 0.22% among 300,000 | human platelet-rich plasma, SFLLRN dense granule ATP release, luminescence | AID 1663, 2009 | inhibition, %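 (compounds screened at 7.5 µM in platelet-rich plasma)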;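 active means mean replicate score, as percent of positive control, at or above 50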
# TAAR1 antag – human TAAR1 antagonists, primary screen, Fluo-8 calcium fluorescence, CHO RD-HGA16 cells. antagonist. inhibition, % at 3 µM. hit rate 1.5% among 360,000. AID 624466, 2012;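 active means inhibition above a per-plate cutoff, the mean inhibition of test compounds on that plate plus 3 SD, cut at about 49% in these data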;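 further: 0% = DMSO plus EC80 beta-PEA response and 100% = DMSO alone without agonist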
#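 System: CHO RD-HGA16 cells bearing hTAAR1. Reagent: EC80 β-phenethylamine stimulus. Schedule: seeding 17-24 h prior, 75-min 37 °C, 30-min RT dye loading. Signal: Fluo-8 intracellular calcium dye fluorescence, real-time kinetic reads. Read-out: % inhibition from peak post-agonist over basal fluorescence ratio. Benchmarks: vehicle wells and EC80 agonist wells. Replicates: n of 1.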
# TAAR1 ag – human TAAR1 agonists, primary screen, Fluo-8 calcium fluorescence, CHO RD-HGA16 cells | activation, % at 3 µM | hit rate 0.99% among 360,000 | AID 624467, 2012 | vehicle wells 0%, saturating PEA agonist 100%;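 active means activation above the mean activation of all test compounds in the run plus 3 SD, cut at about 38% in these data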
#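 Test system: RD-HGA16 (CHO) cells co-expressing Gα16 and hTAAR1; dosing: one-point dosing at 3 µM (nominal); timing: 17-24 h seeding, 75 min 37 °C dye, 30 min RT; signal: kinetic Fluo-8 calcium fluorescence; read-out basis: % activation relative to PEA EC100 response; controls: DMSO and PEA EC100; replicates: n 1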
# Active calls of the source: *; i = inactive; / = no result shown; + = active, no number.
SMILES,Rce1 inh,VLA-4 inh,Platelet DG rel,TAAR1 antag,TAAR1 ag
CCCCc1cc(=O)oc2cc(OCC(=O)N3CCOCC3)ccc12,+,15,5,2,0
Cc1ccc(-n2sc3cc(F)ccc3c2=O)c(C)c1,/,/,/,7,49*
CCOc1cccc(-c2nc3cc(C)ccc3o2)c1,i,9,2,-16,1
COc1cccc2[nH]c3c(N4CCc5ccccc5C4)ncnc3c12,i,-6,-6,/,/
Cc1cccc(NC(=S)N(C)C)c1C,i,31,6,-38,1
CCN(CC)C(=O)CSc1nc(-c2cccs2)cc(-c2cccs2)c1C#N,i,-9,6,61*,5
Cn1c(=O)c2c(nc3n2CC(COc2ccccc2)O3)n(C)c1=O (centres undefined),i,-3,-4,-5,0
COc1cccc(C(NC(C)=O)c2nc(-c3cccc(F)c3)cs2)c1 (centres undefined),/,/,/,-21,8
COc1cc2sc3ccc(C#CC4(O)CCCCC4)cc3c(=O)c2cc1OC,i,3,56*,40,10
CCC1Sc2ccc(S(=O)(=O)CCC(=O)Nc3cccc(Br)c3)cc2NC1=O (centres undefined),i,2,2,49*,7
CC(NC(=O)COC(=O)/C(=C/c1cccs1)c1cccs1)c1ccccc1 (centres undefined),i,i,3,52*,5
O=C(COC(=O)c1cccc2c1C(=O)c1ccccc1C2=O)NC1CCCCC1,i,5,0,49*,7
O=C(NCCCN1CCOCC1)C1(c2ccccc2)CCCC1,i,11,70*,4,-3
CC(=O)c1c(-c2ccccc2)c2cc([N+](=O)[O-])ccc2[nH]c1=O,i,-5,-3,-2,-1
COC(=O)c1cc2c(c3c4cc(F)ccc4n(S(=O)(=O)c4cccc(C)c4)c13)C(=O)N(Cc1ccccc1OC)C2,/,/,/,-4,0
COc1ccc(C)cc1NC(=O)c1ccc2c(O)c(S(=O)(=O)c3ccccc3)c(=O)[nH]c2c1,i,4,8,-5,1
CCCCn1c(N)c(N(CCOC)C(=O)COC(=O)c2cc(CCC)c(C)s2)c(=O)[nH]c1=O,i,-8,-9,-21,2
CCOC(=O)C1CCCN(C(=O)c2cc(F)ccc2C)CC1 (centres undefined),/,/,/,5,1
CC1CCCN(c2cccc3c2S(=O)(=O)N(Cc2cccc(F)c2)[C@@H](C)[C@H](c2ccccc2)O3)C1 (some centres undefined),/,/,/,-26,7
NC(=O)CC(NC(=O)Cc1cccc2ccccc12)c1ccc(N2CCN(c3ccccn3)CC2)c([N+](=O)[O-])c1 (centres undefined),i,8,-3,4,12
OC(c1cccc(Cl)c1)c1nc(-c2ccccc2)cs1 (centres undefined),/,/,/,-8,2
CC1=CC(=O)C(C(C)C)=C/C1=N/OS(=O)(=O)c1ccccc1,i,0,10,43,20
O=C(CSc1nnc(CNC(=O)c2c(F)cccc2F)o1)NCC1CCCO1 (centres undefined),i,2,-2,-4,0
CC(=O)Oc1cccc(NC(=O)c2cccc(C(=O)Nc3cccc(OC(C)=O)c3)c2)c1,i,8,-4,69*,9
O=C(Cc1cccc2ccccc12)Nc1c(F)cccc1F,i,-4,9,-8,0
SMILES,Rce1 inh,VLA-4 inh,Platelet DG rel,TAAR1 antag,TAAR1 ag
CC(Sc1nc(-c2ccccc2)c(-c2ccccc2)[nH]1)C(=O)NCC1CCCO1 (centres undefined),/,/,/,-15,2
O=C(C1CCCN(S(=O)(=O)c2cccc3nonc23)C1)N1CCN(c2ccccc2Cl)CC1 (centres undefined),i,-16,-5,24,8
CCO[C@@H]1OC(C(=O)Nc2ccccc2)=C[C@H](c2ccccc2)[C@H]1CCCO,i,9,-8,1,10
COc1ccc(CCN(C)C(=O)c2ccc(S(=O)(=O)Nc3ccccc3C)cc2)cc1OC,+,-6,-11,-4,2
CCOc1ccccc1CNC(=O)c1cc2occc2n1C,+,29,5,17,-1
Cc1ccc2nc(-c3ccncc3)cc(C(=O)N3CCOCC3)c2c1,/,-7,6,/,/
Cc1ccc2[nH]c(=O)c3cc(C(=O)N(C)c4ccc(C)c(C)c4)sc3c2c1,i,3,74*,-42,4
COc1ccc(C(c2sc3nc(C)nn3c2O)N2CCC3(CC2)OCCO3)cc1 (centres undefined),i,-3,/,5,0
CN(C)S(=O)(=O)c1ccc(Cl)c(NC(=O)COC(=O)/C=C/c2ccc3ccccc3n2)c1,/,4,/,9,0
O=C(O)c1ccc(N/N=C/c2ccc(OC(=O)c3ccccc3Cl)cc2)cc1,i,4,1,58*,10
O=C1CN(S(=O)(=O)c2ccc([N+](=O)[O-])cc2)CC(=O)N1,+,-4,-22,-1,1
COc1ccccc1N1CCN(C(=O)CCCN2C(=O)c3cccc4cccc(c34)C2=O)CC1,i,0,-37,50*,16
CCOC(=O)c1ccc(N2CCN(c3ccccc3F)CC2)c(NC(=O)Nc2cccc(OC)c2)c1,i,6,-7,69*,10
Cn1cnc([N+](=O)[O-])c1Sc1ccc(C(C)(C)C)cc1,i,8,4,28,42*
O=C(NCc1ccncc1)[C@@H]1CCCN1C(=O)[C@@H]1CCCN1C(=O)c1cccs1,/,/,/,1,0
CC1(c2ccc([N+](=O)[O-])cc2)NC(=O)N(CC(=O)Nc2ccc(N3CCCCC3)cc2)C1=O (centres undefined),i,-1,-14,40,43*
COc1ccc(-c2noc(CCC(=O)NCc3cccnc3)n2)cc1,i,-4,-2,22,1
O=C1CSC(c2cn(-c3ccccc3)nc2-c2ccc3c(c2)OCCO3)N1CCN1CCOCC1 (centres undefined),i,16,55*,27,12
COc1ccccc1N1CCN(C(=O)c2coc(=O)c(Br)c2)CC1,+,8,-7,3,0
CC1(c2ccccc2)NC(=O)N(CC(=O)Nc2ccc([N+](=O)[O-])cc2)C1=O (centres undefined),i,12,-3,1,2
CNc1nc(NCc2ccccc2)c2sccc2n1,/,/,/,31,46*
Oc1ccc(/C=N/Nc2nccnc2Cl)c(O)c1,i,29,135*,7,6
CC(C)(C)CC(C)(C)c1ccc(OCCOCC[N+](C)(C)Cc2ccccc2)cc1,/,9,/,3,40*
Cc1ncoc1C(=O)Nc1ccc2c(c1)OCCO2,i,/,66*,2,7
COc1cc(/C=C/C(=O)OCC(=O)c2ccc(OC(F)F)cc2)ccc1O,/,8,/,61*,30

# Source: PubChem BioAssay (several laboratories)
